This note sets out measurements from ChEMBL document CHEMBL4007414, “Design, Synthesis, Structure-Activity Relationship Studies, and Three-Dimensional Quantitative Structure-Activity Relationship (3D-QSAR) Modeling of a Series of O-Biphenyl Carbamates as Dual Modulators of Dopamine D3 Receptor and Fatty Acid Amide Hydrolase” (J Med Chem, 2017).

Molecules are shown by their SMILES. Calls of active or inactive are those of the source. No cut-off for these calls is given here.

In data set [1] the target is T1, D(3) dopamine receptor (Homo sapiens, UniProt P35462). Kind of data set: Agonist activity at recombinant human dopamine D3 receptor expressed in CHO-K1 cells assessed as […] in cAMP accumulation after 30 mins by HTRF assay relative to dopamine. In kind it is functional, cell-based. Background: Cyclic AMP is a second messenger, typically raised through Gs and lowered through Gi signalling.
T1 sequence (P35462 whole entry): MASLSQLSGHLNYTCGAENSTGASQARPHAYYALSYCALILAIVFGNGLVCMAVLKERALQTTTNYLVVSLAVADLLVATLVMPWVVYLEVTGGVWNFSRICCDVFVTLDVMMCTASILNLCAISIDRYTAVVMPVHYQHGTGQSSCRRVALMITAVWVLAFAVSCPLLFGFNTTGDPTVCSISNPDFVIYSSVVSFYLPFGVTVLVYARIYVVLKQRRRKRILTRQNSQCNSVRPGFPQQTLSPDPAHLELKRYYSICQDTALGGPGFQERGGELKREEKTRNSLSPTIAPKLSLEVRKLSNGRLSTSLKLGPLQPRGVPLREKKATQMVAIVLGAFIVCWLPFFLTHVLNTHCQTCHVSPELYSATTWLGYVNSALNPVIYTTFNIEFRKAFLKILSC

In data set [2] the target is T2, Fatty-acid amide hydrolase 1 (Homo sapiens, UniProt O00519).
T2 sequence (O00519 whole entry): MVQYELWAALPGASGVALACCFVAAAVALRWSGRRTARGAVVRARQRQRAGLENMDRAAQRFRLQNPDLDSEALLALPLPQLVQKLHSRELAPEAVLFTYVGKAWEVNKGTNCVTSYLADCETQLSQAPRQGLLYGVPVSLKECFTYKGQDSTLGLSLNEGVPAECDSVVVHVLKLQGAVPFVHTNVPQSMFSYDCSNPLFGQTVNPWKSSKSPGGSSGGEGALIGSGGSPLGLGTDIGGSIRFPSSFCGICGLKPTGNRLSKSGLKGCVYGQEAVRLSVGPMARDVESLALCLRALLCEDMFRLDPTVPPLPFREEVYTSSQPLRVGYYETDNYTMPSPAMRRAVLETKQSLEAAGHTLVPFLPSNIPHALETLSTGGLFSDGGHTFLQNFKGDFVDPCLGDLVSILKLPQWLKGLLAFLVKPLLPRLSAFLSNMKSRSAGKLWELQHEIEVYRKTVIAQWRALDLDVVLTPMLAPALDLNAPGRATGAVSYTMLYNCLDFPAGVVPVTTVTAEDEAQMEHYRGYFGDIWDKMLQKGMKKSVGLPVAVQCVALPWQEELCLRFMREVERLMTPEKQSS
The data set can be described thus: Inhibition of human FAAH1 expressed in HEK293 cell membrane-enriched lysate using AMC arachidonyl amide as substrate preincubated for 50 mins followed by substrate addition measured after 4 hrs by fluorescence analysis. In outline:
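Membrane-enriched lysate (2,5 μg) from HEK293 cells stably expressing human FAAH-1, pre-incubated 50 min with compound or 2,5% DMSO vehicle in 50 mM Tris-HCl pH 7.4, 0.05% fatty acid-free BSA. Then 1 μM AMC arachidonyl amide added, 4 h at 37 °C.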

In data set [3] the target is T3, D(2) dopamine receptor (Homo sapiens, UniProt P14416). Kind of data set: Agonist activity at human dopamine D2 receptor-short expressed in CHO-K1 cells assessed as reduction in adenylyl cyclase activator NKH 477 induced cAMP accumulation preincubated for 10 mins followed by NKH 477 addition by HTRF assay. In kind it is functional, cell-based.
T3 sequence (P14416 whole entry): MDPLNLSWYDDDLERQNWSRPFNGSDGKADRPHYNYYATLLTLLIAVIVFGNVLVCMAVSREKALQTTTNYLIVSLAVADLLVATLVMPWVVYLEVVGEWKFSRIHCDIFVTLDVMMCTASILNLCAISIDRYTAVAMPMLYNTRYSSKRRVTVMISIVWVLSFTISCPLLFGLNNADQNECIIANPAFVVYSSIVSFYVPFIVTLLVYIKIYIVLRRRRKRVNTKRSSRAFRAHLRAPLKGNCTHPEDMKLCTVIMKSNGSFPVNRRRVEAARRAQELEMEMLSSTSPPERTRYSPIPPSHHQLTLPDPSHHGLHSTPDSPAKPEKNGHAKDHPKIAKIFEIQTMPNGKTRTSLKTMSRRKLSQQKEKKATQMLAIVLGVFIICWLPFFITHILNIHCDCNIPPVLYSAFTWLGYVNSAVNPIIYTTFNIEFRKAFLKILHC
For data set [4], the target named is T3, D(2) dopamine receptor. Kind of data set: Agonist activity at human dopamine D2 receptor-short expressed in CHO-K1 cells assessed as reduction in adenylyl cyclase activator NKH 477 induced cAMP accumulation preincubated for 10 mins followed by NKH 477 addition by HTRF assay relative to dopamine. In kind it is functional, cell-based.
Data set [5] is described as follows: Half life in rat plasma at 2 uM by UPLC-MS analysis. In kind it is ADME, cell-free. The procedure, abridged: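 Compound at 2 μM final in rat plasma with 5% DMSO, incubated at 37 °C. Samples taken at 0, 5, 15, 30, 60 and 120 min and quenched in cold acetonitrile with internal standard.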
Data set [6] in a line: Cmax in Sprague-Dawley rat plasma at 3 mg/kg, iv by UPLC-MS analysis. In kind it is ADME, organism-based. On the set-up: dose 3 mg/kg, route intravenous. The procedure, abridged: (§1)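 Cannulated male Sprague-Dawley rats (175–200 g), three per dose, dosed IV at 3 mg/kg or PO at 10 mg/kg in PEG400/Tween 80/saline 10/10/80. Blood taken IV at 0–240 min and PO at 0–1440 min. Plasma extracted with cold acetonitrile plus internal standard and analysed by UPLC-MS/MS against a 1 nM–10 μM calibration. PK parameters derived from time/concentration profiles.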

Data set [7] can be described thus: Half life in rat liver microsomes at […] by UPLC-MS analysis. The class given is ADME, microsome. For orientation: Liver microsomes are vesicles of endoplasmic reticulum, rich in cytochrome P450 enzymes.
Data set [8] in a line: Elimination half life in Sprague-Dawley rat plasma at 3 mg/kg, iv by UPLC-MS analysis. The class given is ADME, organism-based. The following applies: read-out: beta t1/2. In outline:
as §1

Data set [9] in a line: Volume of distribution in Sprague-Dawley rat plasma at 3 mg/kg, iv by UPLC-MS analysis. The class given is ADME, organism-based. In outline:
as §1

Data set [10] can be described thus: Clearance in Sprague-Dawley rat plasma at 3 mg/kg, iv by UPLC-MS analysis. In kind it is ADME, organism-based. The procedure, abridged:
as §1

Data set [11] is described as follows: Cmax in Sprague-Dawley rat plasma at 10 mg/kg, po by UPLC-MS analysis. The class given is ADME, organism-based. On the set-up: dose 10 mg/kg, route oral. In outline: as §1
Data set [12] is described as follows: Oral bioavailability in Sprague-Dawley rat […] at 10 mg/kg by UPLC-MS analysis. In kind it is ADME, organism-based.
Data set [13] can be described thus: Cmax in Sprague-Dawley rat brain at 10 mg/kg, po by UPLC-MS analysis. In kind it is ADME, organism-based. Also on record: dose 10 mg/kg, route oral. In outline:
(§2)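 Male Sprague-Dawley rats, three per time point, dosed orally at 10 mg/kg in PEG400/Tween 80/saline 10/10/80. Brains taken at 1 h and 4 h, homogenized in RIPA buffer and extracted with cold acetonitrile plus internal standard. Compound quantified by UPLC-MS/MS; protein measured by BCA.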

A short description of data set [14]: AUC in Sprague-Dawley rat brain at 10 mg/kg, po by UPLC-MS analysis. In kind it is ADME, organism-based. In outline: as §2
In data set [15] the test system is Brain. The data set can be described thus: Total drug uptake in Sprague-Dawley rat brain at 10 mg/kg, po by UPLC-MS analysis. In kind it is ADME, organism-based. The following applies: in vivo, read-out: Drug uptake. In outline: as §2
Data set [16] in a line: Tmax in Sprague-Dawley rat plasma at 3 mg/kg, iv by UPLC-MS analysis. The class given is ADME, organism-based. The procedure, abridged:
as §1

Data set [17] in a line: Tmax in Sprague-Dawley rat brain at 10 mg/kg, po by UPLC-MS analysis. In kind it is ADME, organism-based. The procedure, abridged: as §2
In data set [18] the target is Beta-1 adrenergic receptor (Homo sapiens) (UniProt P08588). The data set can be described thus: Displacement of [3H](-)CGP12177 from human beta1 adrenergic receptor expressed in HEK293 cells at 10 to 100 nM after 45 mins by scintillation counting. In kind it is cell-based. (In general: Displacement assays read how much labelled ligand stays bound in the presence of the test substance.)
Beta-1 adrenergic receptor (Homo sapiens), sequence (P08588 whole entry, looked up): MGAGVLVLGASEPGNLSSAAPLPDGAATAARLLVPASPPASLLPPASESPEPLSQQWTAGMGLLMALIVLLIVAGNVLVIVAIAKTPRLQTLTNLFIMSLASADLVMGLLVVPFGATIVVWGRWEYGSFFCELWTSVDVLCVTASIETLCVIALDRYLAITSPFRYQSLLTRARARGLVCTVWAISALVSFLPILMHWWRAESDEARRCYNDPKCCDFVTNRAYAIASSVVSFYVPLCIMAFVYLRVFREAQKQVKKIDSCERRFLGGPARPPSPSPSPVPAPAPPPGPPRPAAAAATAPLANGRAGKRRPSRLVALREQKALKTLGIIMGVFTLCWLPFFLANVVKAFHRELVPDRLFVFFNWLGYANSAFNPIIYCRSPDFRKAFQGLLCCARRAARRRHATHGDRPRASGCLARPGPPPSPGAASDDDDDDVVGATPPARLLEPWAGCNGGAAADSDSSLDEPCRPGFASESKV

The target of data set [19] is Beta-2 adrenergic receptor (Homo sapiens) (UniProt P07550). Kind of data set: Displacement of [3H](-)CGP12177 from beta2 adrenergic receptor (unknown origin) at 10 to 100 nM by scintillation counting.
Beta-2 adrenergic receptor (Homo sapiens), sequence (P07550 whole entry, looked up): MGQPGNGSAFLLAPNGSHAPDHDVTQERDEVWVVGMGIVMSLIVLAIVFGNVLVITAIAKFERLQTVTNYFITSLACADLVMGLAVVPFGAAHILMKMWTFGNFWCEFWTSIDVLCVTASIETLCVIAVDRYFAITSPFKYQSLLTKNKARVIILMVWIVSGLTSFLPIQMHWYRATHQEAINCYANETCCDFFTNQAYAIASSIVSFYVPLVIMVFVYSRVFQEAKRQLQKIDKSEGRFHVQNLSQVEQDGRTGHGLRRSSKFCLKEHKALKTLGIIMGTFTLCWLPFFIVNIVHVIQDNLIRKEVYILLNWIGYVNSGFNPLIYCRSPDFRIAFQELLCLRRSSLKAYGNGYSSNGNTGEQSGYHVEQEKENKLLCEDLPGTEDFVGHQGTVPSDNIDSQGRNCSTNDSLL
The target of data set [20] is T4, 5-hydroxytryptamine receptor 1A (Homo sapiens) (UniProt P08908).
T4 sequence (whole entry): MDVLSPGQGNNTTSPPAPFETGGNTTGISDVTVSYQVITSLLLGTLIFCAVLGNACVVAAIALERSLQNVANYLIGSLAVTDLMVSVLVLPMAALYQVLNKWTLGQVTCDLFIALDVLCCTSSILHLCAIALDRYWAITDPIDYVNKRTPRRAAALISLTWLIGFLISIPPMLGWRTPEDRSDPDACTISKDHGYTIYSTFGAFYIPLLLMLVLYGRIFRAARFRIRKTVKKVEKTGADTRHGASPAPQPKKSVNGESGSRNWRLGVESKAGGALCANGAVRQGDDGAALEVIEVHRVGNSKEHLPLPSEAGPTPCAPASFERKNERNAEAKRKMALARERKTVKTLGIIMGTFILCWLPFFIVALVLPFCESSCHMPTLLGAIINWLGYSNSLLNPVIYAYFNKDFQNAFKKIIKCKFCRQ
The data set can be described thus: Displacement of [3H]8-OH-DPAT from human 5HT-1A receptor expressed in Sf9 insect cells at 100 nM after 60 mins by scintillation counting.

The target in data set [21] is 5-hydroxytryptamine receptor 1B (Rattus norvegicus) (UniProt P28564). The data set can be described thus: Displacement of [125I]CYP from 5HT-1B receptor in OFA rat cortical membranes at 10 to 100 nM after 90 mins by scintillation counting. In kind it is cell membranes.
5-hydroxytryptamine receptor 1B (Rattus norvegicus), sequence (P28564 whole entry): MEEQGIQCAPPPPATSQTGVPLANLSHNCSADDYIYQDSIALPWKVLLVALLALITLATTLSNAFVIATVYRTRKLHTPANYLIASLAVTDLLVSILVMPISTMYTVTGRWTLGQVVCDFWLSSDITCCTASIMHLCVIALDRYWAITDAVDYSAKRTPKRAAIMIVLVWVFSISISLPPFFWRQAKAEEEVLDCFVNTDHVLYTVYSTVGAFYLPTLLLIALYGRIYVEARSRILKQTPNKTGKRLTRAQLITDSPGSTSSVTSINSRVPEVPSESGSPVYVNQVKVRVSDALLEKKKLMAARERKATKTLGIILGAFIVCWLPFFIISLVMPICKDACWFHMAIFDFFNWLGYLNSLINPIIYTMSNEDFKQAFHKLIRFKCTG
Data set [22] deals with T5, Monoglyceride lipase (Homo sapiens) (UniProt Q99685).
T5 sequence (whole entry): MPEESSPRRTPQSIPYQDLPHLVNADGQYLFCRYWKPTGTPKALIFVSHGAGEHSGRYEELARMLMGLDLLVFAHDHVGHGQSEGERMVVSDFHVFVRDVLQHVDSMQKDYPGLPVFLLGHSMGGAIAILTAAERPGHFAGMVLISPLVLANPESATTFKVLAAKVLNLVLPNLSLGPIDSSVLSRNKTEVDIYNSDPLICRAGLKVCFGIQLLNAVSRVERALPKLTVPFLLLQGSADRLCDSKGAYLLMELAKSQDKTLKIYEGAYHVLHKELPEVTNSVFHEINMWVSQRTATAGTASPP
The data set can be described thus: Irreversible inhibition of human MAGL after 1 hr by LC-MS/MS analysis.

Data set [23] addresses T1, D(3) dopamine receptor. The data set can be described thus: Agonist activity at recombinant human dopamine D3 receptor expressed in CHO-K1 cells assessed as […] in cAMP accumulation after 30 mins by HTRF assay. The class given is functional, cell-based.
The species named for data set [24] is Homo sapiens. Kind of data set: Ratio of EC50 for human dopamine D2 receptor-short expressed in CHO-K1 cells to EC50 for recombinant human dopamine D3 receptor expressed in CHO-K1 cells. The class given is cell-based.

`NC(=O)c1cccc(-c2ccc(OC(=O)NCCCCN3CCN(c4ccccc4)CC3)cc2)c1`: the Efficacy in [1] was 88%.
As to `NC(=O)c1cccc(-c2ccc(OC(=O)NCCCCN3CCN(c4cccc(Cl)c4Cl)CC3)cc2F)c1`, in data set [2], the midpoint of inhibition, the IC50, lay at 1 nM. The figures for the Efficacy in [1] and in data set [4] were 74% and 40.4%, respectively. In data set [3], the EC50 was determined as 13.7 nM.
For the molecule `O=C(NCCCN1CCN(c2cccc(Cl)c2Cl)CC1)Oc1ccc2c(c1)[nH]c1ccccc12`, in [1], the Efficacy was greater than 90%.
Regarding `NC(=O)c1cccc(-c2ccc(OC(=O)NCCCCN3CCN(c4ccccc4C(F)(F)F)CC3)cc2)c1`, in [3], the result was inactive.
As to `Cl.O=C(NCCCCN1CCN(c2cccc(Cl)c2Cl)CC1)Oc1ccc(-c2ccccc2)cc1`, the half-life at 2 µM in data set [5] is 1.62 h. Besides, the values for the Cmax in data set [6], in data set [11] and in [13] were 500 ng/mL, 54 ng/mL and 37 ng/mL, respectively. Besides, the half-life at […] in data set [7] is greater than 1 h. In addition, the half-life in [8] was 2.42 h. The Vd in [9] turned out to be 23.7 L/kg. Moreover, in data set [10], the clearance is 110 mL/min/kg. In data set [12], this molecule yielded a bioavailability of 21%. In data set [14], this molecule showed an AUC of 1.41 ng·h/mL. Moreover, the concentration in [15] worked out at 391 nM. The results for the Tmax in data set [16] and in data set [17] were 5 min and 4 h, respectively. Moreover, the inhibition result in data set [18], in data set [19], in data set [21] and in data set [22] was “inactive” throughout. This molecule also had an inhibition in data set [20] of 60.4%.
In data set [2], `O=C(NCCCCN1CCN(c2ccccc2C(F)(F)F)CC1)Oc1ccc(-c2ccccc2)cc1` returned an IC50 of 20.7 nM. Besides, the EC50 in data set [23] came out at 1200 nM. The Efficacy in data set [1] is greater than 90%.
For `O=C(NCCCCN1CCN(c2cccc(Cl)c2Cl)CC1)Oc1ccc2c(c1)[nH]c1ccccc12`, in data set [1], the Efficacy was greater than 90%.
In data set [2], `COc1cc(OC(=O)NCCCCN2CCN(c3cccc(Cl)c3Cl)CC2)ccc1-c1ccccc1` displayed an IC50 of 4.3 nM. The EC50 in [23] amounted to 1.66 nM. Besides, the Efficacy in [1] came to 32%.
For the molecule `COc1ccccc1N1CCN(CCCCNC(=O)Oc2ccc3c(c2)[nH]c2ccccc23)CC1`, the Efficacy in data set [1] turned out to be 66%; in data set [4], 44%. The EC50 in data set [3] turned out to be 57.9 nM. Also, in [24], the Ratio EC50 stood at 4.8.

In general, IC50 refers to the concentration that inhibits the measured activity by half. Higher therefore signals weaker potency in that assay. Broadly, the EC50 is the midpoint of the concentration-response curve. In general, Cmax refers to the maximum level reached in the sampled fluid or tissue. In general, Vd refers to the apparent volume that relates the amount in the body to the concentration in plasma or blood. A higher Vd goes with extensive tissue distribution. What is called clearance is a measure of how efficiently the substance is removed, as volume per time. A lower clearance goes with a low capacity for elimination. As usually defined, the bioavailability is the share of a dose that reaches the circulation, judged against a reference dose that is usually intravenous. The AUC is concentration integrated over time. By Tmax is commonly meant the time from dosing to the highest level. Broadly, the inhibition is the share of the control response that was lost under treatment.
